Laboratory results: ChEMBL document CHEMBL5033998, “Discovery of DDO-2213 as a Potent and Orally Bioavailable Inhibitor of the WDR5-Mixed Lineage Leukemia 1 Protein-Protein Interaction for the Treatment of MLL Fusion Leukemia” (J Med Chem, 2021)
The source made the active and inactive calls. The rule behind the calls is not given here.

Legend:
[1] = tested on: MV4-11; test: Antitumor activity against human MV4-11 cells xenografted in Balb/c nude mouse assessed as tumor weight inhibition at 120 mg/kg, po administered daily for 21 days relative to control; assay type: functional; details: MV4-11, po, 504 h
Procedure, shortened: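 MV4-11 flank xenografts (~5 × 10^6 cells) in female BALB/c nude mice, 6 per group; daily oral dosing (40, 80, 120 mg/kg) or saline vehicle for 21 days, then tumors excised and weighed.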

[2] = biological target: Protein arginine N-methyltransferase 5 (Homo sapiens, UniProt O14744); test: Inhibition of PRMT5 (unknown origin) assessed as effect on H3R8/H4R3 methylation incubated for 30 mins by Alphascreen assay
Procedure, shortened: (§1)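 AlphaScreen: enzyme, SAM and compound mixed in 10 mM PBS for 30 min at room temperature; acceptor beads and substrate antibody added, 30 min at room temperature, then streptavidin donor beads; read on AlphaScreen reader.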

[3] = tested on: MV4-11; test: Antitumor activity against human MV4-11 cells xenografted in Balb/c nude mouse assessed as tumor growth inhibition at 80 mg/kg, po administered daily for 21 days relative to control; assay type: functional; details: MV4-11, po, 504 h, time 21 day, read-out: TGI
Procedure, shortened: (§2)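 Female BALB/c nude mice (6–8 weeks) given ~5 × 10^6 MV4-11 cells in 0.2 mL PBS into the flank; at 100–150 mm3 randomized (6/group) to vehicle (0.9% saline) or 40, 80, 120 mg/kg oral (hydrochloride salt) daily for 21 days. Volume = length × width²/2 every other day; GI% = [1 − (TVt − TV0)/(CVt − CV0)] × 100%.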

[4] = Metabolic stability in human liver microsomes assessed as clearance at 1 uM in presence of NADPH by LC-MS/MS analysis; assay type: ADME, Microsome
Procedure, shortened: (§3)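 Compound at 1 μM preincubated 5 min at 37 °C with human or rat liver microsomes (0.7 mg/mL) in 100 mM PBS pH 7.4; reaction started with 1 mM NADPH.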

[5] = tested on: MV4-11; test: Antitumor activity against human MV4-11 cells xenografted in Balb/c nude mouse assessed as tumor growth inhibition at 120 mg/kg, po administered daily for 21 days relative to control; assay type: functional; details: MV4-11, po, 504 h, time 21 day, read-out: TGI; procedure, shortened: as §2
[6] = biological target: T1, N-lysine methyltransferase KMT5A (Homo sapiens, UniProt Q9NQR1); test: Inhibition of SET8 (unknown origin) assessed as effect on H4K20 methylation incubated for 30 mins by Alphascreen assay; procedure, shortened: as §1
T1 sequence (Q9NQR1 whole entry): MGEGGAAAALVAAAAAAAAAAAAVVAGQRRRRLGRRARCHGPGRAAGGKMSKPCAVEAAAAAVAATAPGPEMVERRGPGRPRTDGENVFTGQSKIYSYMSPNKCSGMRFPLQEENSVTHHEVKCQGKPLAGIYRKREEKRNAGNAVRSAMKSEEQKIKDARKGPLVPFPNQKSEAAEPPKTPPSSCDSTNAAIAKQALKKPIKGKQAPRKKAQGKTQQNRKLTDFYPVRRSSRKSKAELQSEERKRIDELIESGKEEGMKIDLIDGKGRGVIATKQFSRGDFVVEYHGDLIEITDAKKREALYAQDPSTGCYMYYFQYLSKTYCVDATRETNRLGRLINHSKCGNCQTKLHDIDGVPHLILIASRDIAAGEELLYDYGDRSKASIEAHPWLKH

[7] = biological target: T2, Histone-lysine N-methyltransferase 2A (Homo sapiens, UniProt Q03164); test: Inhibition of MLL1 (unknown origin) in human MV4-11 cells assessed as decrease in H3Kme2 level at 1 to 10 uM measured after 7 days by Western blot analysis; assay type: cell-based
Procedure, shortened: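 MV4-11 cells exposed to 1, 2.5, 5 and 10 μM; H3K4me1/me2/me3 assessed by Western blot with histone H3 as loading control. Blots blocked in 1% BSA 1 h, primary antibody overnight at 4 °C, DyLight 800 secondary 1 h at 37 °C, infrared imaging.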

[8] = AUC (0 to infinity) in Sprague-Dawley rat at 2 mg/kg, iv measured upto 24 hrs by LC-MS/MS analysis; assay type: ADME, organism-based; set-up: route intravenous, dose 2 mg/kg, time <=24; details: in vivo
[9] = Half life in Sprague-Dawley rat at 10 mg/kg, po measured upto 24 hrs by LC-MS/MS analysis; assay type: ADME, organism-based; details: in vivo
Procedure, shortened: (§4)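 Male SD rats, 6–8 weeks, 220 ± 30 g; single oral dose 10 mg/kg (n = 3). Plasma sampled at 0, 0.25, 0.5, 1, 2, 4, 6, 8 and 24 h, stored at −80 °C, quantified by LC-MS/MS; parameters reported as mean ± SEM.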

[10] = Tmax in Sprague-Dawley rat at 10 mg/kg, po measured upto 24 hrs by LC-MS/MS analysis; assay type: ADME, organism-based; details: in vivo; procedure, shortened: as §4
[11] = Cmax in Sprague-Dawley rat at 10 mg/kg, po measured upto 24 hrs by LC-MS/MS analysis; assay type: ADME, organism-based; set-up: route oral, dose 10 mg/kg, time <=24; details: in vivo; procedure, shortened: as §4
[12] = Toxicity in Balb/c nude mouse xenografted with human MV4-11 cells assessed as body weight loss at 40 to 120 mg/kg, po administered daily for 21 days relative to control; assay type: organism-based; details: in vivo, 504 h
Procedure, shortened: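 Nude BALB/c females bearing MV4-11 xenografts, dosed orally each day for 21 days at 40, 80 or 120 mg/kg, saline vehicle controls (6 mice/group); body weight recorded every other day.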

[13] = tested on: MV4-11; test: Antiproliferative activity against human MV4-11 cells assessed as cell viability incubated for 72 hrs by CCK8 assay; assay type: functional, cell-based; details: MV4-11, 72 h
Procedure, shortened: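 Cells seeded at 3000–6000 per well, exposed to inhibitor at several concentrations for 72 h; viability read with CCK8 kit. MV4-11 and K562 grown in modified IMDM + 10% FBS, pen/strep; MOLM-13 in RPMI-1640 + 10% FBS; HUVEC in modified DMEM + 10% FBS; 37 °C, 5% CO2. IC50 as mean ± SD of three independent experiments.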

[14] = biological target: T2, Histone-lysine N-methyltransferase 2A; test: Inhibition of MLL1 (unknown origin) histone methyltransferase activity assessed as inhibition of H3K4 methylation incubated for 30 mins by chemiluminescence assay
[15] = Metabolic stability in rat liver microsomes assessed as clearance at 1 uM in presence of NADPH by LC-MS/MS analysis; assay type: ADME, Microsome; procedure, shortened: as §3
[16] = Oral bioavailability in Sprague-Dawley rat at 10 mg/kg measured upto 24 hrs by LC-MS/MS analysis; assay type: ADME, organism-based; details: in vivo
Procedure, shortened: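 Bioavailability from paired rat groups (male SD, n = 3 each): 10 mg/kg oral vs 2 mg/kg i.v.; plasma sampled to 24 h and measured by LC-MS/MS.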

[17] = Apparent volume of distribution in Sprague-Dawley rat at 10 mg/kg, po measured upto 24 hrs by LC-MS/MS analysis; assay type: ADME, organism-based; details: in vivo, read-out: Vz/F; procedure, shortened: as §4
[18] = tested on: MV4-11; test: Antitumor activity against human MV4-11 cells xenografted in Balb/c nude mouse assessed as tumor growth inhibition at 40 mg/kg, po administered daily for 21 days relative to control; assay type: functional; details: MV4-11, po, 504 h, time 21 day, read-out: TGI; procedure, shortened: as §2
[19] = Metabolic stability in human liver microsomes assessed as half life at 1 uM in presence of NADPH by LC-MS/MS analysis; assay type: ADME, Microsome; procedure, shortened: as §3
[20] = MRT in Sprague-Dawley rat at 2 mg/kg, iv measured upto 24 hrs by LC-MS/MS analysis; assay type: ADME, organism-based; details: in vivo
[21] = Metabolic stability in rat liver microsomes assessed as half life at 1 uM in presence of NADPH by LC-MS/MS analysis; assay type: ADME, Microsome; procedure, shortened: as §3

T2 sequence (Q03164 1-2718 limits assumed): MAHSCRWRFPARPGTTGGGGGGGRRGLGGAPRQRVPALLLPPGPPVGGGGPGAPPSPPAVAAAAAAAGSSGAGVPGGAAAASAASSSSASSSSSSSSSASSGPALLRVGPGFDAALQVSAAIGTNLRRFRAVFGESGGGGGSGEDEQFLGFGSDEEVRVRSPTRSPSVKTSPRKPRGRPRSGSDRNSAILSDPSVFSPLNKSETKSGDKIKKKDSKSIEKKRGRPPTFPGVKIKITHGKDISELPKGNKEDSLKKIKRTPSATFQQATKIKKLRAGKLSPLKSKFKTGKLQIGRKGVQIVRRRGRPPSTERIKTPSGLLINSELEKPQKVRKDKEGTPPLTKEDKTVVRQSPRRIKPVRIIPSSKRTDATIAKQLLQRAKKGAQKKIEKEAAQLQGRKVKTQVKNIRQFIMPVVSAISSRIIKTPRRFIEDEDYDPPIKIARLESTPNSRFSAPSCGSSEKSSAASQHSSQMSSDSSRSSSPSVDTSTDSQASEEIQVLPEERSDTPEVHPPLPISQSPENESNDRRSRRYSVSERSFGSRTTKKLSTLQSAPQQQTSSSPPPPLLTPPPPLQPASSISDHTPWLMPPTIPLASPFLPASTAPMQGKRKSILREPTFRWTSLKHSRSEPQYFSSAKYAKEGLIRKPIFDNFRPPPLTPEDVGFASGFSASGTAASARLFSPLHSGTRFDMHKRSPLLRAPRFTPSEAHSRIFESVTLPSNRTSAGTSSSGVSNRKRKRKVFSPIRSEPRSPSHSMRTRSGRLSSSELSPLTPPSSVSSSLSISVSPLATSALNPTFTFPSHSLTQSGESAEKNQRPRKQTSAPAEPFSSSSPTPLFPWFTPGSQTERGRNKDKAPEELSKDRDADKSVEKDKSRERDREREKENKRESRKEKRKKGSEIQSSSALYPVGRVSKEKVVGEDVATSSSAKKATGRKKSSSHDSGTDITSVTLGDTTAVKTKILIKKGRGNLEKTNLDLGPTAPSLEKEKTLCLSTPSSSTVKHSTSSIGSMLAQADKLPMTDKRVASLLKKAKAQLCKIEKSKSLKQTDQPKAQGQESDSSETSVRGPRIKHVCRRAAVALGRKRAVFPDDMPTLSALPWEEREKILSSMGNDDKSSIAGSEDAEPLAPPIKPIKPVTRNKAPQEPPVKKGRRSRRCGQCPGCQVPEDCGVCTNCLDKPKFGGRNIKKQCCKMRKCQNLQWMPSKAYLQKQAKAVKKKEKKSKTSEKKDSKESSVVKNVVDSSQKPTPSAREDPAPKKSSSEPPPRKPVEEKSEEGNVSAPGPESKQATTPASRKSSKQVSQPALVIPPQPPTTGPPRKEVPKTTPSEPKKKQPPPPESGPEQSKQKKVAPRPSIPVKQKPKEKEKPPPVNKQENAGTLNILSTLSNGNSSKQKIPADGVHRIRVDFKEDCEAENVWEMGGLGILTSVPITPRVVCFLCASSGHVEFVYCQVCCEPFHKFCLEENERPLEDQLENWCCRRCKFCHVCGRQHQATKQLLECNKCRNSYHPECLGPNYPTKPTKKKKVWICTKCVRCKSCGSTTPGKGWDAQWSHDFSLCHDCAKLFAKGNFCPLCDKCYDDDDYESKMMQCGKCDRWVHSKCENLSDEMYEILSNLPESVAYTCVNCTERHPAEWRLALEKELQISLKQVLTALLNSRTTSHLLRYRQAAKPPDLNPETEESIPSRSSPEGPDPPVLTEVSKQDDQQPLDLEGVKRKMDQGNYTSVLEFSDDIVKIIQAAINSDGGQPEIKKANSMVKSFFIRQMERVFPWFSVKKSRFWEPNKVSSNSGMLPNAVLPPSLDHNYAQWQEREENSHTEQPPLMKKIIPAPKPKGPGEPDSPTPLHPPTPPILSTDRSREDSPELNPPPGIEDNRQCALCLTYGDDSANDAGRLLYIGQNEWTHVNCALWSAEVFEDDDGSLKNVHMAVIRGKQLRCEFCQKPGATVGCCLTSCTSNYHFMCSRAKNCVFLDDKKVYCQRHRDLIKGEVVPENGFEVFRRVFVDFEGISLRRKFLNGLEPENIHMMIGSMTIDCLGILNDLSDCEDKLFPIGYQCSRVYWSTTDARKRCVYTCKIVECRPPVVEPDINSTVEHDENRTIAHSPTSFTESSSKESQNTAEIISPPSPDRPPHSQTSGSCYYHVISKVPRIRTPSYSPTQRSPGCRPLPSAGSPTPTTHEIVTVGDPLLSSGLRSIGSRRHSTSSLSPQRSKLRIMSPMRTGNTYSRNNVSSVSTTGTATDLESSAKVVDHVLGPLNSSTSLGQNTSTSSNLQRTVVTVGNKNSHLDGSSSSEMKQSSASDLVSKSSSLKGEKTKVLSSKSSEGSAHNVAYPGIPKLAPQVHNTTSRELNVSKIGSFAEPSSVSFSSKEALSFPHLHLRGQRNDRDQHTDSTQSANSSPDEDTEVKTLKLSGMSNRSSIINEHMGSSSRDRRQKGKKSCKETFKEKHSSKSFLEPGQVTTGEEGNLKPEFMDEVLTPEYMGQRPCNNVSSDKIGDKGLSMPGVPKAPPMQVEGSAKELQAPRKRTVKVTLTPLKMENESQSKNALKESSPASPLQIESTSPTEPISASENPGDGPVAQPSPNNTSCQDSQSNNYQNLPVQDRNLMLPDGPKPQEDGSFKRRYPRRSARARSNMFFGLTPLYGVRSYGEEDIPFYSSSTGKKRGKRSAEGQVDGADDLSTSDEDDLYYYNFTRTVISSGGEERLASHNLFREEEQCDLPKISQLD
T2 sequence (Q03164 2719-3969 limits assumed): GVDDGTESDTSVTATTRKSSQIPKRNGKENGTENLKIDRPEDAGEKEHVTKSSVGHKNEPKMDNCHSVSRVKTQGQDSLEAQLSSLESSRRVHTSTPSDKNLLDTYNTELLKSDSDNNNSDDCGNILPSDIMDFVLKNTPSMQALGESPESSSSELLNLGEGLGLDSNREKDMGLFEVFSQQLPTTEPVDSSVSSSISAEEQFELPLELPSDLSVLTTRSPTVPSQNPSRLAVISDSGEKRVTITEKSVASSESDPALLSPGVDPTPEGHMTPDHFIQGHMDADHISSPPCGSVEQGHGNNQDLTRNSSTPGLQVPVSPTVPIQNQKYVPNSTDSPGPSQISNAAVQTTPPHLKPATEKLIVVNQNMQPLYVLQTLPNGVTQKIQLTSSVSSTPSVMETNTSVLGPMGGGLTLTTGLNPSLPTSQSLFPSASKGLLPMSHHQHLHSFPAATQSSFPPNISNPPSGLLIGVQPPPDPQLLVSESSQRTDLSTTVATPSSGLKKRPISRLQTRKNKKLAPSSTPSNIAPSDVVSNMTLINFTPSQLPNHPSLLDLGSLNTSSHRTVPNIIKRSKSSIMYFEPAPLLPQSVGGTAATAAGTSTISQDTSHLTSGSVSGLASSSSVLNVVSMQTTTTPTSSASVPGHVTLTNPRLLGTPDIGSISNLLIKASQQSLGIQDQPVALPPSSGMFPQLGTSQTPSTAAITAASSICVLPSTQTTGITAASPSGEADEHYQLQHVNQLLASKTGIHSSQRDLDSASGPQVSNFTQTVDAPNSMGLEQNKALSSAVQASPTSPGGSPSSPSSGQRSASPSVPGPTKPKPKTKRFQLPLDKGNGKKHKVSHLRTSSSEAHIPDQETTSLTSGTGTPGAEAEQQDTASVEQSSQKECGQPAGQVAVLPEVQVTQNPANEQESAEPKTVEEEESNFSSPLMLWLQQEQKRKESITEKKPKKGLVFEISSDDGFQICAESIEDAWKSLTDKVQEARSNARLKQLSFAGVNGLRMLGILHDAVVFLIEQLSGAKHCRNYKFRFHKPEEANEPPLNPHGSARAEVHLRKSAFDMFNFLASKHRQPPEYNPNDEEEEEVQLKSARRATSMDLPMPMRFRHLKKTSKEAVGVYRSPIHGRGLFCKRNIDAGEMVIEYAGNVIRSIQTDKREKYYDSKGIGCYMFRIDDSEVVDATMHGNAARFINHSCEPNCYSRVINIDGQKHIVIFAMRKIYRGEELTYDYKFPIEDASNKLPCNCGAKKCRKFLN
Chain of Protein arginine N-methyltransferase 5 (O14744 whole entry): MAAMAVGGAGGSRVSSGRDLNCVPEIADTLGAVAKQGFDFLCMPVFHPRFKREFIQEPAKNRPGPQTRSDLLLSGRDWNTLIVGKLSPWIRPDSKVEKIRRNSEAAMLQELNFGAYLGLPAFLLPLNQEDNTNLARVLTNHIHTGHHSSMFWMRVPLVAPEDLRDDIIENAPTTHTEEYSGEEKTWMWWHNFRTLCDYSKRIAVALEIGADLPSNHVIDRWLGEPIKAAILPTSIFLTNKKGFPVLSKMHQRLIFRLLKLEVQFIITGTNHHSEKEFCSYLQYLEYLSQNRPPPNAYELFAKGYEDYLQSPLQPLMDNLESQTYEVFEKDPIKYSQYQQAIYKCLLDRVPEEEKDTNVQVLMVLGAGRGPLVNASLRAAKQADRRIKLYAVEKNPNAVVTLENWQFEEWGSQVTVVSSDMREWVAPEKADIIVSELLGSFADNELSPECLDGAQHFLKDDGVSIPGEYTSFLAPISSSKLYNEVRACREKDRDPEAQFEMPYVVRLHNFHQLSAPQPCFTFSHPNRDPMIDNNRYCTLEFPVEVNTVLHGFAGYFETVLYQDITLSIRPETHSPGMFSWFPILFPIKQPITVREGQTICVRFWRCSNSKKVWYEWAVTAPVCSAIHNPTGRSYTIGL

CN1CCN(c2cc(F)c(-c3ccc(C(=O)N(C)C)cc3)cc2Nc2ncnc(Cl)c2N)CC1
inhibition in vivo at 120 mg/kg [1]: 56.8% | IC50 [2]: > 100 µM | inhibition in vivo at 80 mg/kg [3]: 53.6% | CLH [4]: 14.1 µL/min/mg | inhibition in vivo at 120 mg/kg [5]: 54.5% | IC50 [6]: > 100 µM | inhibition [7]: Active | AUC(0-inf) [8]: 424 ng·h/mL | half-life [9]: 4.94 h | Tmax [10]: 2 h | Cmax [11]: 159 ng/mL | Activity [12]: Non-Toxic | IC50 [13]: 12.6 µM | IC50 [14]: 0.78 µM | CLH [15]: 15 µL/min/mg | bioavailability [16]: 82.1% | Vd/F [17]: 37.1 L/kg | inhibition in vivo at 40 mg/kg [18]: 39.4% | half-life at 1 µM [19]: 1.17 h | MRT [20]: 1.18 h | half-life at 1 µM [21]: 1.1 h
